Reference: ChEMBL document CHEMBL1177656, “Improved P2 phenylglycine-based hepatitis C virus NS3 protease inhibitors with alkenylic prime-side substituents” (Bioorg Med Chem, 2010)

Tests used:
[1] = Inhibition of HCV NS3 protease by FRET assay; parameters: species or system Hepacivirus hominis
Procedure, shortened: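 Buffer was 50 mM HEPES pH 7.5, 10 mM DTT, 40% glycerol, 0.1% n-octyl-β-D-glucoside and 3.3% DMSO. Reaction was started with FRET substrate Ac-DED(Edans)EEAbu[COO]ASK(Dabcyl)-NH2. Ki was obtained by non-linear regression.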

NS3 protease [2] = biological target: NS3 protease (Hepatitis C virus subtype 1b, UniProt Q0ZMF1, A156T); experiment: Inhibition of HCV NS3 protease A156T mutant by FRET assay; parameters: species or system Hepacivirus hominis
Procedure, shortened: (§1)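 Buffer was 50 mM HEPES pH 7.5, 10 mM DTT, 40% glycerol, 0.1% n-octyl-β-D-glucoside and 3.3% DMSO. Reaction started with the FRET substrate Ac-DED(Edans)EEAbu[COO]ASK(Dabcyl)-NH2. Ki derived by non-linear regression.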

Hepatitis C virus = experiment: Antiviral activity against HCV 1B […] by firefly luciferase reporter gene assay; format: functional, organism-based, Hepacivirus hominis; settings: genotype 1b, Huh-7
NS3 protease [3] = biological target: NS3 protease (Hepacivirus C, UniProt C1KIQ2, D168V); experiment: Inhibition of HCV NS3 protease D168V mutant by FRET assay; parameters: species or system Hepacivirus hominis; procedure, shortened: as §1

Ki [1] | Structure (SMILES) | Ki (NS3 protease [2]) | EC50 (Hepatitis C virus) | Ki (NS3 protease [3])
330 nM | C=CCC1(S(=O)(=O)NC(=O)[C@H](CCC)NC(=O)[C@@H](NC(=O)[C@@H](NC(=O)OC(C)(C)C)C(C)(C)C)c2ccc(Oc3cc(-c4ccccc4)nc4cc(OC)ccc34)c(C=C)c2)CC1 | – | – | –
190 nM | C=CCC1(S(=O)(=O)NC(=O)[C@H](CCC)NC(=O)[C@H](NC(=O)[C@@H](NC(=O)OC(C)(C)C)C(C)(C)C)c2ccc(Oc3cc(-c4ccccc4)nc4cc(OC)ccc34)c(C=C)c2)CC1 | – | – | –
290 nM | C=Cc1cc([C@H](NC(=O)[C@@H](NC(=O)OC(C)(C)C)C(C)(C)C)C(=O)N[C@@H](CCC)C(=O)NS(=O)(=O)c2ccccc2)ccc1Oc1cc(-c2ccccc2)nc2cc(OC)ccc12 | – | – | –
130 nM | C=Cc1cc([C@@H](NC(=O)[C@@H](NC(=O)OC(C)(C)C)C(C)(C)C)C(=O)N[C@@H](CCC)C(=O)NS(=O)(=O)c2ccccc2)ccc1Oc1cc(-c2ccccc2)nc2cc(OC)ccc12 | – | – | –
140 nM | C=CCc1ccccc1S(=O)(=O)NC(=O)[C@H](CCC)NC(=O)[C@@H](NC(=O)[C@@H](NC(=O)OC(C)(C)C)C(C)(C)C)c1ccc(Oc2cc(-c3ccccc3)nc3cc(OC)ccc23)c(C=C)c1 | – | > 10000 nM | –
35 nM | C=CCc1ccccc1S(=O)(=O)NC(=O)[C@H](CCC)NC(=O)[C@H](NC(=O)[C@@H](NC(=O)OC(C)(C)C)C(C)(C)C)c1ccc(Oc2cc(-c3ccccc3)nc3cc(OC)ccc23)c(C=C)c1 | – | 3000 nM | –
300 nM | C=CCCCS(=O)(=O)NC(=O)[C@H](CCC)NC(=O)[C@@H]1C[C@@H](Oc2cc(-c3ccccc3)nc3cc(OC)ccc23)CN1C(=O)[C@@H](NC(=O)OC(C)(C)C)C(C)(C)C | – | – | –
230 nM | CCC[C@H](NC(=O)[C@@H](NC(=O)[C@@H](NC(=O)OC(C)(C)C)C(C)(C)C)c1ccc(Oc2cc(-c3ccccc3)nc3cc(OC)ccc23)cc1)C(=O)NS(=O)(=O)c1ccccc1 | – | – | –
– | CC(C)(C)OC(=O)N[C@H]1CCCCC/C=C\C2C[C@@]2(C(=O)NS(=O)(=O)C2CC2)NC(=O)[C@@H]2C[C@@H](OC(=O)N3Cc4cccc(F)c4C3)CN2C1=O (single isomer, unassigned) [DANOPREVIR] | – | 2.1 nM | –
14 nM | CC(C)(C)NC(=O)N[C@H](C(=O)N1C[C@H]2[C@@H]([C@H]1C(=O)NC(CC1CCC1)C(=O)C(N)=O)C2(C)C)C(C)(C)C (some centres not stated) [BOCEPREVIR] | – | – | –
0.36 nM | COc1ccc2c(O[C@@H]3C[C@H]4C(=O)N[C@]5(C(=O)NS(=O)(=O)C6CC6)C[C@H]5/C=C\CCCCN(C)C(=O)[C@@H]4C3)cc(-c3nc(C(C)C)cs3)nc2c1C [SIMEPREVIR] | – | – | –
40 nM | CCC[C@H](NC(=O)[C@@H]1[C@H]2CCC[C@H]2CN1C(=O)[C@@H](NC(=O)[C@@H](NC(=O)c1cnccn1)C1CCCCC1)C(C)(C)C)C(=O)C(=O)NC1CC1 [TELAPREVIR] | – | – | –
0.06 nM | CC[C@@H]1C[C@]1(NC(=O)[C@@H]1C[C@@H]2CN1C(=O)[C@H](C(C)(C)C)NC(=O)OCC(C)(C)CCCCc1cccc3c1CN(C3)C(=O)O2)C(=O)NS(=O)(=O)C1CC1 [VANIPREVIR] | – | 5 nM | –

Structure (SMILES) | Ki [1] | Ki (NS3 protease [2]) | EC50 (Hepatitis C virus) | Ki (NS3 protease [3])
C=CCCCS(=O)(=O)NC(=O)[C@H](CCC)NC(=O)[C@@H](NC(=O)[C@@H](NC(=O)OC(C)(C)C)C(C)(C)C)c1ccc(Oc2cc(-c3ccccc3)nc3cc(OC)ccc23)c(C=C)c1 | 63 nM | 180 nM | > 10000 nM | 140 nM
C=CCCCS(=O)(=O)NC(=O)[C@H](CCC)NC(=O)[C@H](NC(=O)[C@@H](NC(=O)OC(C)(C)C)C(C)(C)C)c1ccc(Oc2cc(-c3ccccc3)nc3cc(OC)ccc23)c(C=C)c1 | 48 nM | 86 nM | 8900 nM | 380 nM
C=CCCCCS(=O)(=O)NC(=O)[C@H](CCC)NC(=O)[C@@H](NC(=O)[C@@H](NC(=O)OC(C)(C)C)C(C)(C)C)c1ccc(Oc2cc(-c3ccccc3)nc3cc(OC)ccc23)c(C=C)c1 | 120 nM | 380 nM | > 10000 nM | 390 nM
C=CCCCCS(=O)(=O)NC(=O)[C@H](CCC)NC(=O)[C@H](NC(=O)[C@@H](NC(=O)OC(C)(C)C)C(C)(C)C)c1ccc(Oc2cc(-c3ccccc3)nc3cc(OC)ccc23)c(C=C)c1 | 100 nM | 270 nM | 4700 nM | 530 nM
C=Cc1cc([C@H](NC(=O)[C@@H](NC(=O)OC(C)(C)C)C(C)(C)C)C(=O)N[C@@H](CCC)C(=O)NS(=O)(=O)c2ccccc2C=C)ccc1Oc1cc(-c2ccccc2)nc2cc(OC)ccc12 | 120 nM | 250 nM | > 10000 nM | 450 nM
C=Cc1cc([C@@H](NC(=O)[C@@H](NC(=O)OC(C)(C)C)C(C)(C)C)C(=O)N[C@@H](CCC)C(=O)NS(=O)(=O)c2ccccc2C=C)ccc1Oc1cc(-c2ccccc2)nc2cc(OC)ccc12 | 47 nM | 180 nM | 5400 nM | 230 nM
COc1ccc2c(O[C@@H]3C[C@H]4C(=O)N[C@]5(C(=O)O)C[C@H]5/C=C\CCCCC[C@H](NC(=O)OC5CCCC5)C(=O)N4C3)cc(-c3csc(NC(C)C)n3)nc2c1 [CILUPREVIR] | 0.3 nM | – | 4 nM | –
